Source: PubChem
UPR CHOP act: apoptotic UPR (CHOP) activation; CHO-CHOP luciferase reporter, luminescence; percent of tunicamycin response over DMSO baseline; AID 449763; activation, % at 10 µM; 330,000 tested, 0.34% active;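 active = at 10 µM dose, activation of 40% or more, normalized to positive control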
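Test system: CHO CHOP reporter cells. Input: 500 CHO-CHOP cells per well. Medium: F12 with 10% FBS. Technique: luciferase luminescence. Measure: percent activation relative to tunicamycin control. Dosing: 10 µM compound, 0.5% DMSO. Timing: 16-18 h cell attachment, then 6 h compound exposure, 37 °C.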
GRIN3A LBD mod: modulators (binders) of human NR3A ligand-binding domain. NR3A LBD differential scanning fluorimetry, Tm shift; 0% = protein alone, 100% = glycine-bound protein. Tm shift relative to glycine control, % at 25 µM. 340,000 tested, 2.5% active;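 active = melting temperature shift of at least 10% of the positive control shift, at one fixed dose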
CHOP inhibitor: CHOP inhibition in unfolded protein response; CHO-K1 CHOP-promoter luciferase, tunicamycin-induced, 15-18 h; 220,000 tested, 3.8% active; inhibition, % at 10 µM; AID 2732;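 active = compounds that reduced the stress-induced luciferase reporter signal by more than about 70% of percent inhibition, limit read from the data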
MPTP inh: blocks calcium-induced mitochondrial swelling; isolated mouse mitochondria, Ca2+ swelling absorbance, 30 min; inhibition, % at 10 µM; 360,000 tested, 1.4% active; AID 602449;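 active = inhibition of 50% or more, scaled per plate between neutral and stimulator controls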
aDG glyco act: increases alpha dystroglycan glycosylation | Pro5-aDG cells, alpha-DG glycosylation AlphaScreen (IIH6); 0% Pro5, 100% B10-LARGE cell signal | activation, % at 10 µM | 360,000 tested, 0.22% active | AID 624168;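 active = activation of at least 8% versus controls, or a plate z-score of at least 8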;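 note: Pro5 are CHO cells carrying HIG-tagged alpha-DG that lacks glycosylation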
XBP1 UPR activ: activators of adaptive arm of unfolded protein response (XBP1); CHO-XBP1 luciferase reporter, IRE1-XBP1 UPR activation, luminescence; percent of tunicamycin response, DMSO as zero; activation, % at 20 µM; 330,000 tested, 0.33% active;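 active = versus positive control, 20 µM dose yields 30% or more activation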
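Material: IRE1-XBP1 luciferase reporter CHO line / Quantity: one thousand reporter cells per well / Buffer or medium: F12 with 10% serum / Compound: 20 µM single concentration, DMSO 1% / Times: 6 h treatment, 37 °C / Detection: Steady-Glo luciferase glow luminescence, 10 min after reagent addition / Benchmarks: tunicamycin high, DMSO low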
CHOP UPR conf: confirmation of apoptotic unfolded protein response (CHOP) activators | shares compounds with UPR CHOP act | CHO-CHOP cells, CHOP-luciferase reporter luminescence; percent of tunicamycin response, DMSO as zero | activation, % at 10 µM | 1,000 tested, 64% active | AID 463112; in the data active = activation above about 33%
XBP1 UPR conf: adaptive UPR (XBP1) activation, confirmed; activation, % at 20 µM; shares compounds with XBP1 UPR activ; 1,000 tested, 63% active; CHO-XBP1 IRE1-XBP1 luciferase reporter, luminescence; AID 485299;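 active = reporter signal at least 30% of the positive control's activation in two or more of four replicate wells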
MPTP counter: membrane potential counter-screen of mitochondrial pore inhibitors; shares compounds with MPTP inh; isolated mitochondria, Rhodamine 123 fluorescence; inhibition, % at 10 µM; 5,000 tested, 78% active; in the data active = inhibition above about 22%
MPTP abs DR: MPTP inhibition, dose response swelling confirmation; shares compounds with MPTP inh; AID 651561; isolated mitochondria swelling, absorbance; IC50, µM; 780 tested, 58% active; in the data active = IC50 below about 20 µM
MPTP counter DR: active in counter-screen for permeability transition pore inhibitors | AID 651564 | IC50, µM | shares compounds with MPTP inh | 780 tested, 49% active | isolated mitochondria counterscreen, fluorescence read-out; in the data active = IC50 below about 80 µM
aDG glyco conf: alpha-DG glycosylation activation, confirmation; shares compounds with aDG glyco act; Pro5-aDG cells, IIH6 AlphaLISA; scaled to LARGE-overexpressing B10 cells as 100%; activation, % at 10 µM (by protocol); 600 tested, 17% active;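 active = activation of at least 7% in one or more replicates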;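 note: cells exposed to compound for two days before detection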
Of the large screens only hits and unclear results are named; the others gave an inactive call (follow-up assays come after a bar, where shown). Sampled rows, rich in hits. Any-hit rate of the full collection: about 5.6%.

Cc1cc(F)cc(-c2cc(C(=O)NCc3ccc(C(F)(F)F)cc3)[nH]n2)c1	none (no result: UPR CHOP act, GRIN3A LBD mod, CHOP inhibitor, XBP1 UPR activ)
O=C(Nc1ccc(Cl)cc1)C1Cc2c(-c3ccc(Cl)cc3)ccnc2O1 (stereo not given)	none (no result: UPR CHOP act, GRIN3A LBD mod, CHOP inhibitor, XBP1 UPR activ)
Cc1ccc(NC(=O)c2ccc(Cl)c(N3C(=O)C=CC3=O)c2)cc1	UPR CHOP act 87.6, MPTP inh 84.3 | CHOP UPR conf inactive | MPTP counter 86.1
CC(C)(C)c1ccc(S(=O)(=O)Nc2ccc(C(O)(C(F)(F)F)C(F)(F)F)cc2)cc1	none (no result: UPR CHOP act, GRIN3A LBD mod, CHOP inhibitor, XBP1 UPR activ)
CCN1C(=O)[C@H]2[C@H]3CN=C(SCc4ccc(C)cc4)N3[C@@](Cc3ccccc3)(C(=O)OC)[C@H]2C1=O	none (no result: CHOP inhibitor)
Nc1c(-c2ccccc2)cnn1-c1cccc([N+](=O)[O-])c1	none
CC(OC(=O)C1CCN(S(=O)(=O)c2ccc(C(C)(C)C)cc2)CC1)C(=O)N(C)C1CCCCC1 (stereo not given)	none (no result: UPR CHOP act, CHOP inhibitor, XBP1 UPR activ)
COc1ccc(-c2cc(C(F)F)n3ncc(C(=O)Nc4ccc(C(=O)N5CCOCC5)cc4)c3n2)cc1	XBP1 UPR activ 33 | XBP1 UPR conf 52
Clc1ccc(-c2nnc(CSc3nnc(-c4cccs4)n3Cc3ccccc3)o2)cc1	UPR CHOP act 46.9, MPTP inh 91.5 | CHOP UPR conf inactive | MPTP counter 89.1
N#CC(C#N)=C1NC(N)=C(C#N)C(c2ccccc2)=C1C#N	none (no result: GRIN3A LBD mod, CHOP inhibitor)
COc1ccccc1N=c1oc2c(OC)cccc2cc1C(=O)NCc1ccco1	UPR CHOP act 76.1, CHOP inhibitor 83.0, XBP1 UPR activ 68.6 | CHOP UPR conf 66.7 | XBP1 UPR conf inactive
O=C(/C(=C/c1ccc(Cl)cc1)c1nc2ccccc2[nH]1)c1ccccc1	UPR CHOP act 211.3, GRIN3A LBD mod 25.7, MPTP inh 91.2 | CHOP UPR conf 157.8 | MPTP counter 87.3
O=c1oc2cc(Oc3c([N+](=O)[O-])cc(C(F)(F)F)cc3[N+](=O)[O-])ccc2c2c1CCCC2	UPR CHOP act 53.9, CHOP inhibitor 94.5, MPTP inh 85.5 | CHOP UPR conf inactive | MPTP counter 88.6
CCOC(=O)/C=c1\s/c(=C\c2ccc3cc(OC)ccc3c2)c(=O)n1CC(=O)NCC1CCCO1 (stereo not given)	UPR CHOP act 85.8, XBP1 UPR activ 370.9 | CHOP UPR conf 131.3 | XBP1 UPR conf 580.2
CCOC(=O)/C=c1/s/c(=C/c2ccc3cc(OC)ccc3c2)c(=O)n1CC(=O)NCc1ccc2c(c1)OCO2	none (no result: UPR CHOP act, CHOP inhibitor, XBP1 UPR activ)
CC(C)N(C)Cc1nnnn1CC(=O)N(C)Cc1cccc(Cl)c1	none (no result: CHOP inhibitor)
CC1=C(CC/C(C)=N/NC(N)=S)C(C)(C)CCC1	UPR CHOP act 150.7, XBP1 UPR activ 57.6 | CHOP UPR conf 47.5 | XBP1 UPR conf 54.7
COc1ccc(OCCCC(=O)OCC(=O)Nc2ccc(Cl)cn2)cc1	none (no result: CHOP inhibitor)
CC1=C(/C=C/C(C)=C/C=C/C(C)=C/C(=O)Nc2ccc(O)cc2)C(C)(C)CCC1	UPR CHOP act 92.7, GRIN3A LBD mod 17.4, XBP1 UPR activ 54.3 | CHOP UPR conf 131.3 | XBP1 UPR conf 54.6
CCOC(=O)c1[nH]c2ccc(Cl)cc2c1NC(=O)/C=C/c1ccc2c(c1)OCO2	UPR CHOP act 53.6, GRIN3A LBD mod 21.6, XBP1 UPR activ 168.2 | CHOP UPR conf inactive | XBP1 UPR conf 138.2
CCc1cc(C(=O)c2ccc(C)cc2)c(NC(=O)CCl)s1	UPR CHOP act 108.0, aDG glyco act 10.1 | CHOP UPR conf 113.7 | aDG glyco conf inactive
Cc1ccc(C)c(NC(=S)c2ccccn2)c1	UPR CHOP act 125.2, XBP1 UPR activ 33.2 | CHOP UPR conf 112.0 | XBP1 UPR conf inactive
FC(F)(F)c1ccc(Cl)c(-n2c(-c3cc(C4CC4)[nH]n3)n[nH]c2=S)c1	none
COc1cc(C(=O)Oc2ccc3c(c2)OCC3=O)cc(OC)c1OC	UPR CHOP act 45.7, XBP1 UPR activ 43.1 | CHOP UPR conf inactive | XBP1 UPR conf inactive
CC(SCc1ccccc1)C(=O)Nc1ccccc1F (stereo not given)	none (no result: CHOP inhibitor)
Cn1nc(C(C)(C)C)cc1C(=O)N1CCC(C)(C(=O)NS(=O)(=O)C2CC2)C1 (stereo not given)	none (no result: UPR CHOP act, GRIN3A LBD mod, CHOP inhibitor, XBP1 UPR activ)
COc1cc([N+](=O)[O-])ccc1NC(=O)CCCOc1cc(C)ccc1C	none
CC(C)C(NC(=O)/C=C/c1cccc([N+](=O)[O-])c1)C(C)C	none
c1ccc(Oc2nc(-c3ccccn3)nc3ccccc23)cc1	UPR CHOP act 41.5, aDG glyco act 2.4 | CHOP UPR conf inactive | aDG glyco conf 2.8
O=C(CN(c1cccc(C(F)(F)F)c1)S(=O)(=O)c1ccc(Cl)c([N+](=O)[O-])c1)NCc1ccc(F)cc1	UPR CHOP act 53.4, MPTP inh 74.3 | CHOP UPR conf 49.5 | MPTP counter 66.6
CC1CCCCC1N1CN=C(Nc2nc3ccccc3s2)NC1 (stereo not given)	UPR CHOP act 45.6, MPTP inh 65.8, XBP1 UPR activ 90.3 | CHOP UPR conf 86.4 | XBP1 UPR conf 99.0 | MPTP counter inactive | MPTP abs DR inactive | MPTP counter DR inactive
Cc1ccc(-n2nc3cc(C)c(NC(=S)NC(=O)/C=C/c4ccco4)cc3n2)cc1	UPR CHOP act 65.0, XBP1 UPR activ 56.1 | CHOP UPR conf 128.0 | XBP1 UPR conf 114.2
Cc1cc2nc(CCN(Cc3cccnc3)C(=S)Nc3ccccc3)[nH]c2cc1C	none
CC(C)(C)c1ccc(Nc2n[nH]c3ccccc23)cc1	none (no result: UPR CHOP act, GRIN3A LBD mod, CHOP inhibitor, XBP1 UPR activ)
COc1ccc(N=c2oc3c(OC)cccc3cc2C(=O)NCc2ccco2)cc1OC	UPR CHOP act 75.5, XBP1 UPR activ 44.5 | CHOP UPR conf 45.3 | XBP1 UPR conf inactive
Clc1ccc(-c2ccc(/C=N/Nc3nncc(-c4ccccc4)n3)o2)cc1	UPR CHOP act 41.8, XBP1 UPR activ 75.6 | CHOP UPR conf 44.0 | XBP1 UPR conf 145.3
